For 16 compounds, GI50 and Activity results are on record in ChEMBL document CHEMBL2434926, “New di(hetero)arylethers and di(hetero)arylamines in the thieno[3,2-b]pyridine series: synthesis, growth inhibitory activity on human tumor cell lines and non-tumor cells, effects on cell cycle and on programmed cell death” (Eur J Med Chem, 2013).

In general, GI50 refers to the concentration at which growth is held to half of that of the control. A higher GI50 goes with lower sensitivity of the cells.

SMILES strings stand for the structures. Activity calls are given as the source filed them. The calls are words filed in the database; no cut-off is given here.

In one data set the test system is HeLa. The data set can be described thus: Growth inhibition of human HeLa cells after 48 hrs by SRB assay. The data set is classed as functional. In short, it runs like this: (§1)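 Sulforhodamine B assay. MCF-7, NCI-H460, HCT15 kept in RPMI-1640 with 10% heat-inactivated FBS and 2 mM glutamine, seeded 7.5 × 10^3 cells/well. HeLa and HepG2 kept in DMEM with 10% FBS, 2 mM glutamine and penicillin/streptomycin, seeded 1.0 × 10^4 cells/well. Cultures at 37 °C, 5% CO2. GI50 is the concentration giving 50% inhibition of net growth; three independent experiments in triplicate, mean ± SD; ellipticine positive control.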

The subject of another data set is HepG2. The data set can be described thus: Growth inhibition of human HepG2 cells after 48 hrs by SRB assay. It is filed as functional. Particulars: HepG2, 48 h. Put shortly: as §1
The subject of the next data set is HCT-15. The data set can be described thus: Growth inhibition of human HCT15 cells after 48 hrs by SRB assay. It is filed as functional. As to conditions: HCT-15, 48 h. Put shortly: as §1
The subject of data set [1] is MCF7. The data set can be described thus: Growth inhibition of human MCF7 cells after 48 hrs by SRB assay. It is filed as functional. As to conditions: MCF7, 48 h. Put shortly: as §1
A short description of data set [2]: Growth inhibition of PLP2 cells after 48 hrs by SRB assay. The data set is classed as cell-based, Sus scrofa. As to conditions: pig. Put shortly: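 Porcine liver primary cells (PLP2), established by the authors, subcultured before confluence, seeded 1.0 × 10^4 cells/well in DMEM with 10% FBS and penicillin/streptomycin. Treated 48 h with compound solutions, then sulforhodamine B read-out. GI50 is the concentration inhibiting 50% of net growth; three independent experiments in triplicate, mean ± SD; ellipticine positive control.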
On the technique in general: Sulforhodamine B stains cellular protein and so reports cell mass.

For data set [3], the system named is NCI-H460. The data set can be described thus: Growth inhibition of human NCI-H460 cells after 48 hrs by SRB assay. Particulars: NCI-H460, 48 h. It is filed as functional. Put shortly:
as §1

The test system of data set [4] is NCI-H460. The data set can be described thus: Induction of apoptosis in human NCI-H460 cells at GI50 after 24 hrs by TUNEL assay. It is filed as functional, cell-based. Put shortly: (§2)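 NCI-H460 seeded at 1 × 10^5 cells/well, grown 24 h at 37 °C, treated with compound at GI50, DMSO vehicle or medium for 24 h or 48 h. Fixed in 4% paraformaldehyde 30 min, cytospun, permeabilized with ice-cold 0.1% Triton X-100 in 0.1% sodium citrate 2 min, TUNEL reaction mix (enzyme 1:20) 1 h, DAPI counterstain. Fluorescence microscopy counting at least 500 cells per slide (about 300 in some 48 h samples). Mean ± SEM of three independent experiments; two-tailed paired t-test versus DMSO.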

The subject of data set [5] is NCI-H460. The data set can be described thus: Cell cycle arrest in human NCI-H460 cells assessed as accumulation at sub-G1 phase at GI50 after 24 hrs by propidium iodide staining-based flow cytometry. The data set is classed as functional. (A flow cytometer gives signals particle by particle.)
For data set [6], the system named is NCI-H460. The data set can be described thus: Induction of apoptosis in human NCI-H460 cells at GI50 after 48 hrs by TUNEL assay relative to DMSO-treated control. The data set is classed as functional. In short, it runs like this:
as §2

The nature of data set [7]: Growth inhibition of human A375-C5 cells. It is filed as functional.
In data set [8] the test system is NCI-H460. The data set can be described thus: Growth inhibition of human NCI-H460 cells. The data set is classed as functional.
The subject of data set [9] is MCF7. The experiment in a line: Growth inhibition of human MCF7 cells. It is filed as functional.
Data set [10] in a line: Growth inhibition of human A375-C5 cells after 48 hrs by SRB assay. It is filed as functional. As to conditions: A375-C5, 48 h.

As for `Fc1ccccc1Nc1ccnc2ccsc12`, the GI50 was 26.4 µM with HeLa; 25.8 µM in the data set on HepG2; 86.7 µM in the data set on HCT-15; 94.4 µM in the data set on MCF7 [1]; 79.5 µM with NCI-H460 [3]. In data set [2], this compound came in with a concentration for 50% growth inhibition (GI50) at 48 h of 115 µM.

Consider `Fc1cccc(Oc2ccnc3ccsc23)c1`, for which the 50% growth inhibitory concentration (GI50) in the data set on HeLa worked out at 34.5 µM; with HepG2 it was 42.6 µM; in the data set with HCT-15, 103 µM; with MCF7 [1], 102 µM; with NCI-H460 [3], 103 µM. Further, in data set [2], the concentration for 50% growth inhibition (GI50) at 48 h was above 125 µM.

Turning to `COc1ccccc1Nc1ccnc2ccsc12`, the GI50 with HeLa came to 1.4 µM; in the data set on HepG2 it was 18 µM; with HCT-15, 5.91 µM; with MCF7 [1], 5.88 µM; in the data set with NCI-H460 [3], 5.4 µM. This compound gave a GI50 at 48 h in [2] of 6.56 µM. Moreover, the outcome in the data set with NCI-H460 [4] and in the data set on NCI-H460 [5] was Active. This compound showed an Activity in the data set on NCI-H460 [6] above 30%.

Regarding `Fc1ccc(Oc2ccnc3ccsc23)cc1`, the 50% growth inhibitory concentration (GI50) was determined as 33.8 µM in the data set with HeLa; 45.1 µM in the data set on HepG2; 88.1 µM with HCT-15; 98.5 µM in the data set on MCF7 [1]; 101 µM with NCI-H460 [3]. This compound registered a GI50 at 48 h in data set [2] above 125 µM.

As to `COc1ccc(Oc2ccnc3ccsc23)cc1`, the 50% growth inhibitory concentration (GI50) in the data set with HeLa is 49.4 µM; in the data set with HepG2, 53.2 µM; with HCT-15, 86 µM; in the data set on MCF7 [1], 93.3 µM; in the data set with NCI-H460 [3], 86.8 µM. For the same compound, in data set [2], halving of growth (GI50 at 48 h) required 94.5 µM.

On to `Fc1ccc(Nc2ccnc3ccsc23)cc1`, for which the concentration for 50% growth inhibition (GI50) in the data set with HeLa was 77.5 µM; in the data set on HepG2 it was 26.3 µM; with HCT-15 it was 91.2 µM; with MCF7 [1] it was 80.7 µM; in the data set with NCI-H460 [3], 78.5 µM. This compound returned a 50% growth inhibitory concentration (GI50) at 48 h in [2] of 100 µM.

Turning to `COc1ccccc1Oc1ccnc2ccsc12`, the GI50 was found to be 28.9 µM in the data set on HeLa; 62.7 µM in the data set on HepG2; 91.2 µM with HCT-15; 90.9 µM in the data set on MCF7 [1]; 94.2 µM in the data set on NCI-H460 [3]. Also, the GI50 at 48 h in data set [2] was above 125 µM.

On to `Cc1c2ccncc2c(C)c2c1[nH]c1ccccc12` [ELLIPTECINE], for which the GI50 is 3.28 µM in the data set with HeLa; 5.38 µM in the data set on HepG2; 1.91 µM in the data set on HCT-15; 4.32 µM with MCF7 [1]; 5.77 µM in the data set with NCI-H460 [3]. Further, in [2], the GI50 at 48 h worked out at 2.06 µM.

With `Fc1cccc(Nc2ccnc3ccsc23)c1`, the 50% growth inhibitory concentration (GI50) is 69.2 µM in the data set on HeLa; 32 µM in the data set with HepG2; 70.7 µM in the data set with HCT-15; 63.7 µM with MCF7 [1]; 77.5 µM in the data set with NCI-H460 [3]. The compound further came in with a GI50 at 48 h in data set [2] of 119 µM.

With `COC(=O)c1sc2cc(Oc3cccc(OC)c3OC)cnc2c1N`, the concentration for 50% growth inhibition (GI50) (in data set [7]; with NCI-H460 [8]; in the data set on MCF7 [9]) was 1 µM throughout.

In the case of `COC(=O)c1sc2cccnc2c1Nc1ccc(OC)cc1N`, the concentration for 50% growth inhibition (GI50) (in the data set with HepG2; with MCF7 [1]; in the data set on NCI-H460 [3]; in [10]) was 1 µM in each case.

For `Fc1ccccc1Oc1ccnc2ccsc12`, the GI50 with HeLa came out at 50.3 µM; in the data set on HepG2, 16.4 µM; in the data set with HCT-15, 97.2 µM; in the data set with MCF7 [1], 74.3 µM; in the data set with NCI-H460 [3] it was 78 µM. The compound also showed a 50% growth inhibitory concentration (GI50) at 48 h in [2] of 87.2 µM.

As for `COC(=O)c1sc2cc(Oc3cccc(OC)c3)cnc2c1N`, the 50% growth inhibitory concentration (GI50) (in [7]; in the data set on NCI-H460 [8]; in the data set on MCF7 [9]) was 1 µM each time.

`COc1cccc(Oc2ccnc3ccsc23)c1`: the concentration for 50% growth inhibition (GI50) in the data set with HeLa was 3.14 µM; in the data set on HepG2 it was 2.7 µM; in the data set on HCT-15 it was 0.39 µM; in the data set with MCF7 [1], 1.56 µM; in the data set on NCI-H460 [3], 1.04 µM. Further, in [2], it took 26.7 µM to inhibit growth by half (GI50 at 48 h). The outcome in the data set with NCI-H460 [4] and in the data set with NCI-H460 [5] was Active. In addition, the Activity in the data set on NCI-H460 [6] is on record as above 30%.

In the case of `COc1ccc(Nc2ccnc3ccsc23)cc1`, the GI50 with HeLa amounted to 20.4 µM; in the data set with HepG2, 22.1 µM; in the data set with HCT-15, 25.9 µM; with MCF7 [1], 20.2 µM; with NCI-H460 [3] it was 19.4 µM. In [2], this compound yielded a GI50 at 48 h of 22.7 µM.

For `COc1cccc(Nc2ccnc3ccsc23)c1`, the 50% growth inhibitory concentration (GI50) with HeLa is 0.09 µM; with HepG2, 5.02 µM; in the data set on HCT-15 it was 0.31 µM; in the data set with MCF7 [1], 0.25 µM; in the data set on NCI-H460 [3], 0.28 µM. The concentration for 50% growth inhibition (GI50) at 48 h in data set [2] came to 1.94 µM. Moreover, the outcome with NCI-H460 [4] and in the data set on NCI-H460 [5] was Active. The compound further registered an Activity with NCI-H460 [6] above 30%.
